Data set [1] is described as follows: Cmax in Wistar Han rat at 5 mg/kg, po administered via gavage by LC-MS/MS analysis. The conditions noted are these: in vivo. It counts as ADME, organism-based. The arrangement: dose 5 mg/kg, route oral.
The nature of data set [2]: Tmax in Wistar Han rat at 5 mg/kg, po administered via gavage by LC-MS/MS analysis. It counts as ADME, organism-based. The conditions noted are these: in vivo.
For data set [3], the species on record is Mus musculus. In words: Effect on cAMP level in CD-1 mouse brain striatum by immunoassay. It counts as functional. In short, it runs like this: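 CD-1 mice dosed SC (solution in 20% SBE-β-CD with 2 molar equivalents 1N HCl, 1 mL/kg); euthanized by focused microwave irradiation of brain; cortex, striatum, hippocampus homogenized in 0.5 N HCl, centrifuged; cyclic nucleotides in supernatant by enzyme immunoassay. Unbound brain exposure from satellite animals; dose-response and time-course data combined with linear model; one-way ANOVA with Fisher's PLSD.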
Background: Changes in cAMP serve as a functional read-out for many G protein-coupled receptors.

A further data set concerns Brain. The experiment in a line: Drug uptake in rat brain at 5 to 250 mg/kg/day, po up to 15 days by microscopic method. The following applies: in vivo, 360 h. Format: ADME, organism-based. The gist of the method: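 Exploratory rat toxicity study, oral dosing at 5, 50 and 250 mg/kg/day for up to 15 days, with microscopic examination of heart and vasculature and measurement of plasma and brain exposure.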

A short description of data set [4]: Volume of distribution at steady state in beagle dog at 0.3 mg/kg, iv by LC-MS/MS analysis. It counts as ADME, organism-based, Canis lupus familiaris. The following applies: in vivo, read-out: Vdss. In short, it runs like this:
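Beagle dogs got a single IV dose as a solution in 20% (w/v) sulfobutyl ether β-cyclodextrin with hydrochloric acid, at 0.4 mL/kg. Blood was drawn into K3EDTA via carotid artery cannula at set times from 2 min to 24 h. Plasma was acetonitrile-precipitated with internal standard and measured by LC-MS/MS with positive electrospray, standard curve 0.61 to 1250 ng/mL.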

Data set [5] in a line: Ratio of unbound brain concentration to unbound plasma concentration in sc dosed CD-1 mouse. It counts as ADME, organism-based. The following applies: brain and plasma, read-out: K(p,uu,brain). In short, it runs like this: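 Compound given sc to mice, iv and/or sc to rats, po to dogs and sc to monkeys; sc doses as a solution in 20% SBE-BCD + 2 molar equiv 1N HCl. Plasma, whole brain and CSF taken at matched times from 2 min to 24 h and quantified by LC-MS/MS. Fraction unbound in plasma and brain homogenate (diluted 4-fold, dilution factor 5 applied) by 6 h equilibrium dialysis against phosphate buffer at 37°C.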

The target of the next data set is T1, Cytochrome P450 1A2 (Homo sapiens, UniProt P05177).
T1 sequence (P05177 whole entry): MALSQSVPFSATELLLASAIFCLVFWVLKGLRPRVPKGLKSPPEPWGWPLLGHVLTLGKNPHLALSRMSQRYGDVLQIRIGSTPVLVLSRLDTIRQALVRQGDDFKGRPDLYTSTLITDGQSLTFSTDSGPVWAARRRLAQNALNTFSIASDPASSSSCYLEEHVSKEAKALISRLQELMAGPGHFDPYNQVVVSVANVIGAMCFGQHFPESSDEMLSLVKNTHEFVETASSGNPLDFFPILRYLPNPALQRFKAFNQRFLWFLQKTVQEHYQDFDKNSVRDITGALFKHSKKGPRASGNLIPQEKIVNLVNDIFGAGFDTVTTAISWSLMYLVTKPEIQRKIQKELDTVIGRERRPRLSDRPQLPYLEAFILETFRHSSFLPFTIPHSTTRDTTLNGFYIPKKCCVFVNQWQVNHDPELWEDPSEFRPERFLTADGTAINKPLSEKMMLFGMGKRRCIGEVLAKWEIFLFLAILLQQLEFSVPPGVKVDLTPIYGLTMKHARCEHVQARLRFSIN
In words: Induction of CYP1A2 (unknown origin). Format: ADME.

A short description of data set [6]: Drug metabolism in dog hepatocytes assessed as 1-(7-methyl-5-(1-methyl-5-(5-(trifluoromethyl)pyridin-2-yl)-1H-pyrazol-4-yl)imidazo[1,5-f][1,2,4]triazin-4-yl)azetidin-3-ol formation at 1 to 50 uM after 1 hr by LC-MS/MS analysis. It counts as ADME, cell-based, Canis lupus familiaris, Hepatocyte. In short, it runs like this:
(§1)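 Rat, dog or human liver microsomes or hepatocytes (P450 0.35–0.5 µM final) incubated with compound at 1, 10 or 50 µM in 100 mM phosphate buffer with 1 mM NADP regenerating system, 37°C for 1 h; quenched with 4 volumes acetonitrile, centrifuged, supernatant evaporated, reconstituted in 5% aqueous acetonitrile and analysed by reversed-phase LC.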

For data set [7], the species on record is Mus musculus. In words: Increase in cGMP level in CD-1 mouse brain striatum by immunoassay. Format: functional. In short, it runs like this: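 CD-1 mice given compound; brains fixed by focused microwave irradiation, and cortex, striatum and hippocampus dissected and homogenized in 0.5 N HCl, then centrifuged. cGMP in the supernatant measured by enzyme immunoassay. Unbound brain concentration taken from satellite animals. Dose-response and time-course data combined, and a linear Cbu–cGMP model fitted. The Cbu E50 is the projected Cbu giving a 50% rise in cGMP. Statistics by one-way ANOVA with Fisher's PLSD, p<0.05.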

For a further data set, the system named is Rattus norvegicus. In words: Reversal of ketamine-induced working memory deficit in Long Evans rat assessed as unbound brain concentration required to show effect at 0.1 mg/kg, sc by radial arm maze assay. Format: functional, organism-based. The gist of the method: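 Rats trained in a radial arm maze working-memory task, with deficit induced by ketamine. Compound dosed sc; errors compared with vehicle + ketamine. N = 20–23 per group, Hochberg test. Cbu at the tested doses estimated from satellite pharmacokinetic animals.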

Another data set has as its system Liver. In words: Drug metabolism in human liver microsomes assessed as 3-(7-methyl-5-(1-methyl-5-(5-(trifluoromethyl)pyridin-2-yl)-1H-pyrazol-4-yl)imidazo[1,5-f][1,2,4]triazin-4-ylamino)propanoic acid formation at 1 to 50 uM after 1 hr by LC-MS/MS analysis. Format: ADME, microsome. In short, it runs like this: as §1
Background: Liver microsomes are a subcellular fraction often used to study metabolism.

For another data set, the target named is Cytochrome P450 2C19 (Homo sapiens, UniProt P33261). In words: Inhibition of recombinant human CYP2C19. Format: ADME. The following applies: recombinant enzyme.
The subject of data set [8] is Mus musculus. The experiment in a line: In vivo effect on phosphorylated CREB level in CD-1 mouse brain hippocampus by immunoassay. It counts as functional, organism-based.

The structures appear in SMILES notation. Activity calls are given as the source filed them. The rule behind the calls is not given here.

One may read the Cmax as the peak of the concentration-time curve. What is called Tmax is the time from dosing to the highest level.

Chain of Cytochrome P450 2C19 (P33261 whole entry): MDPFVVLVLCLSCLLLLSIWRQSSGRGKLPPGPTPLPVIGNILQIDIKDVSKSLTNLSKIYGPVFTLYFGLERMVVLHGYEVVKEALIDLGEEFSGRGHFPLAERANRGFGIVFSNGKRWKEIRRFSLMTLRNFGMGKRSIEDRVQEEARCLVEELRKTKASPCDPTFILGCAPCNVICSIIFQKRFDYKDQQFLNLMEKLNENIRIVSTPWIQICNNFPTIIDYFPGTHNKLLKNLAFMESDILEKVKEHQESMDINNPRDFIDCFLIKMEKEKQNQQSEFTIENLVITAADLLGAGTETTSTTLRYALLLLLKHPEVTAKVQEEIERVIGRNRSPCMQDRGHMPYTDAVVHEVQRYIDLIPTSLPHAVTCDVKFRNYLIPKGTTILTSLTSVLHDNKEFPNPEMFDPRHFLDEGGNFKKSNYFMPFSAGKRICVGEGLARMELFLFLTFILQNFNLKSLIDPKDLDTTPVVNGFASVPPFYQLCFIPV

In data set [1], `Cc1nc(-c2cnn(C)c2-c2ccc(C(F)(F)F)cn2)c2c(N3CCC3)ncnn12` [PF-05180999] registered a Cmax of 363 ng/mL. Also, the Tmax in data set [2] stood at 4.8 min. For the same compound, the result in the data set filed under Mus musculus [3] and with Mus musculus [8] was inactive. The Drug uptake result with Brain is “Active”. In [4], the Vd came to 2.89 L/kg. The Kp uu in data set [5] is 0.51. The Activity result at Cytochrome P450 1A2 was “Not Active”; in the data set listed under Mus musculus [7], “Dose-dependent effect”. The Drug metabolism entry (in data set [6]; in the data set on Liver) was “Metabolite_Detected” in each case. The Drug uptake(free) in the data set with Rattus norvegicus turned out to be 3.1 nM. The “inhibition (INH)” value at Cytochrome P450 2C19 is listed as “Not Active”.
